Experimental findings from ChEMBL document CHEMBL3862015, “Synthesis and biological evaluation of furocoumarin derivatives on melanin synthesis in murine B16 cells for the treatment of vitiligo” (2016) are described below.

Activity calls are given as the source filed them. The rule behind the calls is not given here.

The test system of the first test is B16-F10. In words: Induction of melanin synthesis in mouse B16F10 cells at 50 uM after 48 hrs by spectrophotometric analysis relative to control. It counts as functional. The essentials:
(§1)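 B16F10 cells in DMEM with 10% heat-inactivated FBS, penicillin/streptomycin, 37 °C, 5% CO2; 5 × 10^5 cells per well, allowed 24 h, then fresh medium with compound for 48 h. Cells washed in cold PBS, lysed in RIPA on ice 40 min, spun 10,000g 20 min; pellet dissolved in 1 M NaOH, 60 °C 2 h, A405, normalised to protein. Three experiments in duplicate.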
Regarding `O=Cc1cc(=O)oc2cc3oc4ccccc4c3cc12`, the result was Active.

In the case of `O=c1ccc2ccc3oc4c(c3c2o1)CCCC4`, the result was Active.

On to `O=c1ccc2cc3ccoc3cc2o1`, for which the outcome was Active.

As for `Cc1cc(=O)oc2cc3occ(-c4ccccc4)c3cc12`, the outcome was Active.

`Cc1coc2ccc3ccc(=O)oc3c12`: the result was Active.

Take `Cc1coc2cc3oc(=O)ccc3cc12`: the outcome was Active.

On to `Cc1oc2cc3oc(=O)ccc3cc2c1C`, for which the outcome was Active.

In turn, `Cc1ccccc1/N=C/c1cc(=O)oc2cc3oc4ccccc4c3cc12` came in with an Activity of 350.5%.

`O=c1cc(CO)c2cc3c(cc2o1)oc1ccccc13`: the outcome was Active.

Turning to `O=c1ccc2cc3c(-c4ccccc4)coc3cc2o1`, the result was Active.

`Cc1coc2cc3oc(=O)cc(C)c3cc12`: the result was Active.

As to `Cc1cc(=O)oc2cc3oc4c(c3cc12)CCCC4`, the result was Active.

As for `Cc1oc2ccc3c(C)cc(=O)oc3c2c1C`, the result was Active.

As to `COc1c2occc2cc2ccc(=O)oc12` [METHOXSALEN], the Activity is on record as 114.5%.

Consider `Cc1oc2ccc3ccc(=O)oc3c2c1C`, for which the outcome was Active.

On to `O=c1ccc2cc3c4c(oc3cc2o1)CCCC4`, for which the result was Active.

Regarding `Cc1oc2cc3oc(=O)cc(C)c3cc2c1C`, the result was Active.

For `Cc1cc(=O)oc2c1ccc1occ(C)c12`, the result was Active.

As for `Cc1cc(=O)oc2c1ccc1occc12`, the outcome was Active.

As to `O=c1ccc2ccc3occc3c2o1`, the outcome was Active.

`Cc1ccc(C(=O)OCc2cc(=O)oc3cc4oc5ccccc5c4cc23)cc1` registered an Activity of 313.1%.

The test system of the next test is B16-F10. In words: Induction of melanin synthesis in mouse B16F10 cells at 50 uM after 48 hrs by spectrophotometric analysis relative to 8-MOP. The test is classed as functional. An outline of the steps: as §1
In the case of `Cc1ccccc1/N=C/c1cc(=O)oc2cc3oc4ccccc4c3cc12`, the “fold change (FC)” value was 3.

In the case of `Cc1ccc(C(=O)OCc2cc(=O)oc3cc4oc5ccccc5c4cc23)cc1`, the “fold change (FC)” value came to 3.
